Reference: ChEMBL document CHEMBL4823318, “Kinetic and structural investigations of novel inhibitors of human epithelial 15-lipoxygenase-2” (Bioorg Med Chem, 2021)
pIC50: −log10 of the molar value.

Legend:
[1] = species: Homo sapiens; assay: Selectivity ratio of IC50 for inhibition of human 15-LOX-1 to IC50 for inhibition of human 15-LOX-2
Outline: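 h15-LOX-1 (~60 nM total protein) was run at 23 °C, stirred, in 25 mM HEPES pH 7.5, 0.01% Triton X-100 and 10 μM AA. Diene product was read at 234 nm. Inhibition at 25 μM inhibitor was taken against the DMSO rate, in duplicate.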

[2] = species: Homo sapiens; assay: Selectivity ratio of IC50 for inhibition of human 5-LOX to IC50 for inhibition of human 15-LOX-2
[3] = system: HEK-293T; assay: Cytotoxicity against human HEK293T cells expressing human 15-LOX-2 at 10 uM measured after 1 hr by cell survival assay; type: cell-based
Outline: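 HEK293T cells stably overexpressing h15-LOX-2 were kept in MEM with 10% FBS, 2 mM glutamine, penicillin/streptomycin and 640 ug/ml G418. Cells were exposed to 0.2% DMSO, 10 μM or 20 μM inhibitor for 1 h. Medium was then replaced and cells were checked daily for death.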

[4] = biological target: T1, Polyunsaturated fatty acid lipoxygenase ALOX8 (Mus musculus, UniProt O35936); assay: Inhibition of mouse 15-LOX2 assessed as enzymatic rate using arachidonic acid as substrate by UV/Vis spectrophotometric analysis
T1 sequence (O35936 whole entry): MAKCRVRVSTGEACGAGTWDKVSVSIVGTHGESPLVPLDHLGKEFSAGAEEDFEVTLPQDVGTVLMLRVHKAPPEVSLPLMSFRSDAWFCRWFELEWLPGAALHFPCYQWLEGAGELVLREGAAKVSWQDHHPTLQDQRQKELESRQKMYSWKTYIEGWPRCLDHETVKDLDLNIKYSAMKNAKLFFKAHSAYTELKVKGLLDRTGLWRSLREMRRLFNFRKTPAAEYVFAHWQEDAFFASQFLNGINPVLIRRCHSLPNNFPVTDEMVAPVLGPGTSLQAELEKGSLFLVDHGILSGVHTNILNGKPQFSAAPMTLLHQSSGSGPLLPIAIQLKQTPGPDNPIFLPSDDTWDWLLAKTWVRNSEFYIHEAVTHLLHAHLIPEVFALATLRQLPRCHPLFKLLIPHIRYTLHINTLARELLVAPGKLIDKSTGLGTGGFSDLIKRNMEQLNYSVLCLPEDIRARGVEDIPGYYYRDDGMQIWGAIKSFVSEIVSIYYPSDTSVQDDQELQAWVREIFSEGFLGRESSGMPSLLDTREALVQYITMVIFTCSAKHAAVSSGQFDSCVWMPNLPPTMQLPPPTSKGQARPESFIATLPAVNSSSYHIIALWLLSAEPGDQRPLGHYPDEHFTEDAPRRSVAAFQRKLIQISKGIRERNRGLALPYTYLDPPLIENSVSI

[5] = species: Homo sapiens; assay: Selectivity ratio of IC50 for inhibition of human 12-LOX to IC50 for inhibition of human 15-LOX-2
Outline: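 Conjugated diene formation was followed at 234 nm. Rates were compared with the DMSO control at a single 25 μM inhibitor concentration, in duplicate.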

[6] = biological target: Prostaglandin G/H synthase 1 (Ovis aries) (UniProt P05979); assay: Inhibition of ovine COX-1 assessed as enzymatic rate using arachidonic acid as substrate by oxygen electrode measurement of oxygen consumption
[7] = species: Homo sapiens; assay: Selectivity ratio of IC50 for inhibition of ovine COX1 to IC50 for inhibition of human 15-LOX-2
[8] = species: Homo sapiens; assay: Selectivity ratio of IC50 for inhibition of human COX2 to IC50 for inhibition of human 15-LOX-2
Outline: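 Ovine COX-1 or human recombinant COX-2 (~3 μg) was used in 0.1 M Tris-HCl pH 8.0 with 5 mM EDTA, 2 mM phenol and 1 μM hemin at 37 °C. Inhibitor was preincubated with enzyme for 5 min, then ~100 μM AA was added. O2 consumption was recorded with an oxygen electrode, and rates were compared to the DMSO control, in duplicate.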

[9] = biological target: T2, Polyunsaturated fatty acid lipoxygenase ALOX15B (Homo sapiens) (UniProt O15296); assay: Competitive inhibition of human 15-LOX-2 assessed as equilibrium dissociation constant from catalytic site by measuring 15-HpETE by Dixon plots and Dixon replots analysis
T2 sequence (whole entry): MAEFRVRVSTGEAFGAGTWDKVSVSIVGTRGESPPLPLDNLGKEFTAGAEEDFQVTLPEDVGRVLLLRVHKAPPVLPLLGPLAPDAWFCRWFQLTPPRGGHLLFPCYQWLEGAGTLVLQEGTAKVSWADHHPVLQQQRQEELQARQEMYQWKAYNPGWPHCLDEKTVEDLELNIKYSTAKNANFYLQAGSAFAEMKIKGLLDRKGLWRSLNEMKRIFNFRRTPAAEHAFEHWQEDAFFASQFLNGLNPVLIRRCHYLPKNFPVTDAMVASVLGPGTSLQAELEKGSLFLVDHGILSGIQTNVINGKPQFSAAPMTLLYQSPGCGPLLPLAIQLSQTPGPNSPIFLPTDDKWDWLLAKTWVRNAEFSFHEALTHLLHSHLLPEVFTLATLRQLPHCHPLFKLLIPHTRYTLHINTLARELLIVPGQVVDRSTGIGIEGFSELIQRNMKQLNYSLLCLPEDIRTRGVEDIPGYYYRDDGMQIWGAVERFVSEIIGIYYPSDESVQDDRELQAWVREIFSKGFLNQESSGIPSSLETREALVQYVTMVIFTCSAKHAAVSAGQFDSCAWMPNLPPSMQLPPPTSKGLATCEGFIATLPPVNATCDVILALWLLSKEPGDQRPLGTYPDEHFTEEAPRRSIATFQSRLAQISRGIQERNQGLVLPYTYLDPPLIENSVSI
Outline: (§1)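 Steady-state kinetics with h15-LOX-2 at 23 °C in stirred 25 mM HEPES pH 7.5, 0.01% Triton X-100, with 0.7–20 μM AA, reaction started by adding enzyme. Initial rates at varied inhibitor levels were fit to Henri-Michaelis-Menten for Vmax and Km. Slopes from Dixon plots (1/v vs [I]) were replotted against 1/[S]. Kic = (Km/Vmax)/replot slope; Kiu = (1/Vmax)/replot y-intercept.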

[10] = biological target: T2, Polyunsaturated fatty acid lipoxygenase ALOX15B (Homo sapiens); assay: Uncompetitive inhibition of human 15-LOX-2 assessed as equilibrium dissociation constant from secondary site by measuring 15-HpETE by Dixon plots and Dixon replots analysis; outline: as §1

Ratio IC50 [1] | Ratio IC50 [2] | pIC50 [4] | Ratio IC50 [5] | pIC50 [6] | Ratio IC50 [7] | Ratio IC50 [8] | Kic [9] | Kiuc [10] | SMILES | Activity [3]
> 50 | > 50 | < 4.30 | > 50 | < 4.00 | > 50 | > 50 | 0.9 µM | 3.4 µM | CCc1ccc(CSc2nccn2-c2ccccc2)cc1 | Non-Toxic
> 50 | > 50 | < 4.30 | > 50 | < 4.00 | > 50 | > 50 | 0.7 µM |  | FC(F)(F)c1ccc(CSc2nccn2-c2ccccc2)cc1 | Non-Toxic
 |  | < 4.30 |  | < 4.00 |  |  |  |  | Brc1ccc(CSc2nccn2-c2ccccc2)cc1 | Non-Toxic
 |  |  |  |  |  |  |  |  | Cc1ccc(CSc2ncn(-c3ccccc3)n2)cc1 | Non-Toxic
